# Measurements from ChEMBL document CHEMBL3822384, “2-(3-Methoxyphenyl)quinazoline Derivatives: A New Class of Direct Constitutive Androstane Receptor (CAR) Agonists” (J Med Chem, 2016).
# The source made the active and inactive calls. The rule behind the calls is not given here.
# Assays:
# [1] = biological target: Cytochrome P450 2C9 (Homo sapiens, UniProt P11712); experiment: Inhibition of recombinant human CYP2C9 by P450-Glo luminescence assay; assay type: ADME
# [2] = biological target: T1, Aryl hydrocarbon receptor (Homo sapiens, UniProt P35869); experiment: (§1) Agonist activity at AHR expressed in human HepG2 cells after 24 hrs by pXRE-luciferase reporter gene assay; assay type: cell-based
# T1 sequence (P35869 whole entry): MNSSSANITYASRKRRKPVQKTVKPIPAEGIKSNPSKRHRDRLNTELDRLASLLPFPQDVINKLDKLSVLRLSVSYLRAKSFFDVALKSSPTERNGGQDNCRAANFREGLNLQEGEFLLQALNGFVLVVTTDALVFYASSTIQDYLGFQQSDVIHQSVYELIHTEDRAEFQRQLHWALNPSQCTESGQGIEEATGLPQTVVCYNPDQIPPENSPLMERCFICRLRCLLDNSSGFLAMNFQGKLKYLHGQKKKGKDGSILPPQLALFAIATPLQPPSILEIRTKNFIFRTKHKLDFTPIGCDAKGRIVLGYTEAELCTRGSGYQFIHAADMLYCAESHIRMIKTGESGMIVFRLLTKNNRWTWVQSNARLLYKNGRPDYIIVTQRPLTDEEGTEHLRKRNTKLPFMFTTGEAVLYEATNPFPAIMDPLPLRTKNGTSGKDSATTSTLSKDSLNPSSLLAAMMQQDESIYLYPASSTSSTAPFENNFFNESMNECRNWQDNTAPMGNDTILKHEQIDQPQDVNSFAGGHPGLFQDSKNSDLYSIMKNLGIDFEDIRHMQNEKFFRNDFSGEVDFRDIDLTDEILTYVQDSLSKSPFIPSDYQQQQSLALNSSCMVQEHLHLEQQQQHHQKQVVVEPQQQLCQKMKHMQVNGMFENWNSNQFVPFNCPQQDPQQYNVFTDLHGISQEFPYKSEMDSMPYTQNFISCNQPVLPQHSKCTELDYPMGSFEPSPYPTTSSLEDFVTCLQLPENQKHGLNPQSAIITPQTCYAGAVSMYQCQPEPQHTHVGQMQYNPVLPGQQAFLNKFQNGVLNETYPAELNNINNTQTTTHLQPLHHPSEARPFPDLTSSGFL
# [3] = biological target: T2, AHR (Homo sapiens, UniProt P35869); experiment: as §1; assay type: cell-based; details: human, HepG2 cells expressing AHR; read-out: Imax
# T2 sequence (P35869 whole entry): T1 sequence (P35869 whole entry)
# [4] = biological target: T3, Vitamin D3 receptor (Homo sapiens) (UniProt P11473); experiment: Agonist activity at VDR in human primary hepatocytes assessed as upregulation of CYP3A4 mRNA expression at 10 uM after 24 hrs by qRT-PCR method; assay type: cell-based; details: Hepatocyte
# T3 sequence (whole entry): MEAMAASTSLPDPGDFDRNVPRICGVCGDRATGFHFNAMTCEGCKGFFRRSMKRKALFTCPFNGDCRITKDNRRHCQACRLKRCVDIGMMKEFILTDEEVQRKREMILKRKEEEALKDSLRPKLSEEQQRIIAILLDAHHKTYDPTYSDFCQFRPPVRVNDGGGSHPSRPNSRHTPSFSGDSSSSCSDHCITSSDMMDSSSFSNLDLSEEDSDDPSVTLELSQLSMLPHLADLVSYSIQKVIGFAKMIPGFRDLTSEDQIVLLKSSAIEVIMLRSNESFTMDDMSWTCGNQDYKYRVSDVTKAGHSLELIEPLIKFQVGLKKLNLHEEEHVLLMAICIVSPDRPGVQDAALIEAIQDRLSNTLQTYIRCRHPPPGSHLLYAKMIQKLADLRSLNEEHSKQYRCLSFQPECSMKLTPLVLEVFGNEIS
# [5] = biological target: T1, Aryl hydrocarbon receptor; experiment: Agonist activity at AHR in human HepaRG cells assessed as upregulation of CYP1B1 mRNA expression at 10 uM after 24 hrs by qRT-PCR method; assay type: cell-based
# [6] = biological target: T4, Vitamin D3 receptor (Homo sapiens, UniProt P11473); experiment: Agonist activity at VDR expressed in human HuH7 cells after 24 hrs by pDR3-luciferase reporter gene assay; assay type: cell-based, Huh-7
# T4 sequence (P11473 whole entry): T3 sequence (whole entry)
# [7] = biological target: T5, Cytochrome P450 2B6 (Homo sapiens, UniProt P20813); experiment: Inhibition of recombinant human CYP2B6 by P450-Glo luminescence assay; assay type: ADME
# T5 sequence (P20813 whole entry): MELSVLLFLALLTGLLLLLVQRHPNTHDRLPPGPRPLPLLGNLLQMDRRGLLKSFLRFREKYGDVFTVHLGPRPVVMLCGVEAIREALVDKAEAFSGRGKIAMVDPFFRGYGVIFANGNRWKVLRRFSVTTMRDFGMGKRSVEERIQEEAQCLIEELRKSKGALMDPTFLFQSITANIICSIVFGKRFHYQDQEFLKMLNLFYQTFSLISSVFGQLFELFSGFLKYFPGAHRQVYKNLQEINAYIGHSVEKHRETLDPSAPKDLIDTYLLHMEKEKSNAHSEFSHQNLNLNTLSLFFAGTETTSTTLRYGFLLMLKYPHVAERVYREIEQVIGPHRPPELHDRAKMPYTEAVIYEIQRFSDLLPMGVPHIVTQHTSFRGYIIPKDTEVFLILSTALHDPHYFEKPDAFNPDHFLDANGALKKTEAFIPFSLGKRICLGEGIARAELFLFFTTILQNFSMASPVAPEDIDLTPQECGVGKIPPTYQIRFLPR
# [8] = biological target: T6, Nuclear receptor subfamily 1 group I member 3 (Homo sapiens, UniProt Q14994); experiment: Agonist activity at CAR expressed in human HepG2 cells at 1 to 20 uM after 48 hrs by p(ER6)3-luciferase reporter gene assay; assay type: cell-based; details: hepg2, 48 h
# T6 sequence (Q14994 whole entry): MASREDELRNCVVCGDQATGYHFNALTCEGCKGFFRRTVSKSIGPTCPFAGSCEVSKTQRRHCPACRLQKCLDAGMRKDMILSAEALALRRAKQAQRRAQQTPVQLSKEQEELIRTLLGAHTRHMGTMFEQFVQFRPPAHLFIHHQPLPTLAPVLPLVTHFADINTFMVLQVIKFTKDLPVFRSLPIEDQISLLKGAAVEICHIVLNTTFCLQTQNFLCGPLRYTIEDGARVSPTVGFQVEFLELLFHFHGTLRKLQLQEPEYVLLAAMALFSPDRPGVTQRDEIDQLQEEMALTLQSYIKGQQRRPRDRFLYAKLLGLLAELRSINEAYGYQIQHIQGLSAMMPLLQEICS
# In short: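 HepG2 cells transiently co-transfected with p(ER6)3-luc reporter, wild-type CAR expression vector and pRL-TK normalization plasmid; after 24 h stabilization, treated with compounds or vehicle (DMSO 0.1%, v/v) for 48 h. Firefly and Renilla luciferase read; fold change versus vehicle (set to 1), means ± SD of triplicates from a representative experiment.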
# [9] = test system: HepG2; experiment: Cytotoxicity against human HepG2 cells assessed as cell viability after 24 hrs by MTS assay; assay type: cell-based; details: hepg2, 24 h
# [10] = biological target: T6, Nuclear receptor subfamily 1 group I member 3; experiment: Agonist activity at human GAL4-fused CAR LBD (108 to 348 residues) expressed in human HepG2 cells assessed as receptor binding to SRC1-VP16 fusion protein at 5 to 20 uM after 24 hrs by luciferase reporter gene assay; assay type: cell-based; details: hepg2, 24 h
# Cytochrome P450 2C9, sequence (P11712 whole entry): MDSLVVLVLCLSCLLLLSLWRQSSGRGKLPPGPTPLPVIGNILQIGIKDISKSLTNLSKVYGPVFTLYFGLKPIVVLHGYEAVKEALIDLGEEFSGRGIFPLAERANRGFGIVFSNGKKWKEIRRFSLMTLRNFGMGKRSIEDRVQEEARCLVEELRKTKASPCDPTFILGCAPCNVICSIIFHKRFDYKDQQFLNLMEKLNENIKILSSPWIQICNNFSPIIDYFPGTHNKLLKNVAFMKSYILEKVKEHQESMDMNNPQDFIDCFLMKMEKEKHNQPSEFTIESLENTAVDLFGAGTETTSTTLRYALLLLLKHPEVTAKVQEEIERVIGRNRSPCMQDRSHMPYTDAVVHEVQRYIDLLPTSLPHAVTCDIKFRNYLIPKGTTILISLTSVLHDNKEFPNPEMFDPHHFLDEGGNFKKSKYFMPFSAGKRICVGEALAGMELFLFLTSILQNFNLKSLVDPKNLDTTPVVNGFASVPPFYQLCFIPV
IC50 [1] [µM],EC50 [2] [µM],Emax at 24 h [3] [%],Activity [4],Activity [5],EC50 [6] [µM],IC50 [7] [µM],Activity [8],Activity [10],SMILES,Activity [9]
5.03,7.3,290,Active,Active,1.95,36.2,Active,Active,COc1cccc(-c2nc(OC)c3ccccc3n2)c1,Non-toxic
11,0.63,266,Active,Active,0.51,35.7,Active,Active,COc1cccc(-c2nc3ccccc3c(=S)[nH]2)c1,Non-toxic
4.19,2.3,219,Active,Active,> 3,31.8,Active,Active,COc1cccc(-c2nc(SC)c3ccccc3n2)c1,Non-toxic
